In the library only some 1.3% were active in any assay of this set; here they are far more common.
Fam108B counter = mouse Fam108B serine hydrolase inhibitors, primary screen, counter-screen for RBBP9 inhibitor project, biochemical, fluorescence polarization; inhibition, % at 9.51 µM; AID 1947, 2009; recombinant Fam108B, FP-Rh probe fluorescence polarization; hit rate 0.33% among 300,000;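 active = inhibition above the screen mean inhibition plus 3 SD, computed separately per campaign, cut at about 18% in these data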;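 note: inhibitors lower polarization as less probe binds the enzyme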
PME-1 primary = PME-1 inhibitors via competitive probe labeling, primary screen, biochemical, fluorescence polarization, FP-Rh probe, HTS | hit rate 0.53% among 320,000 | inhibition, % at 5.9 µM | AID 2130, 2009 | recombinant PME-1 | Protein phosphatase methylesterase 1 (Homo sapiens), Q9Y570;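 active = inhibition above the campaign mean of all compounds plus 3 SD, cut at about 26% in these data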;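 note: competitive labeling of PME-1 active site by serine hydrolase directed probe; 0% = PME-1 with DMSO and 100% = wells lacking PME-1 enzyme; inhibitors block probe labeling so polarization falls and inhibition rises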
RBBP9 inhibitor = human RBBP9 inhibitors, primary screen, biochemical, fluorescence polarization, FP-Rh probe, HTS. Serine hydrolase RBBP9 (Homo sapiens), O75884. recombinant RBBP9. inhibition, % at 7.94 µM. hit rate 0.2% among 220,000;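 active = inhibition above the campaign mean of all tested compounds plus 3 SD, cut at about 14% in these data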;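 note: plate controls were DMSO wells with RBBP9 for no effect and wells lacking RBBP9 protein for full effect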
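Test system: recombinant human RBBP9; Timing: 30 min then 45 min, 25 °C; Detection: fluorescence polarization; Control set: RBBP9 with DMSO as uninhibited control, no-protein wells as full inhibition; Compound dosing: one concentration, 7.94 µM nominal, 0.794% DMSO; Probe or stimulus: FP-Rh activity-based probe, 375 nM before mixing.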
PAD4 inh = human PAD4 inhibitors, primary screen, biochemical, fluorescence polarization, 1536-well format; Protein-arginine deiminase type-4 (Homo sapiens), Q9UM07; recombinant PAD4, RCA probe fluorescence polarization; inhibition, % at 6.36 µM; hit rate 0.41% among 330,000; AID 485272, 2010;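 active = percent inhibition above a cutoff equal to the mean of all tested compounds plus 3 SD, cut at about 15% in these data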;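 note: 0% = PAD4 with RCA probe and DMSO and 100% = probe without PAD4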
LYPLA2 inh = LYPLA2 inhibitors, primary screen, counter-screen for PME1 inhibitor project, biochemical, fluorescence polarization, FP-Rh probe ABPP; Acyl-protein thioesterase 2 (Homo sapiens), O95372; recombinant LYPLA2; inhibition, % at 5.9 µM; hit rate 0.38% among 320,000; AID 2177, 2009;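 active = inhibition above the screen-wide mean plus 3 SD, limit set per campaign, cut at about 26% in these data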;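 note: 0% = LYPLA2 with DMSO and 100% = wells lacking LYPLA2 enzyme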
Target sequence (O95372 whole entry, looked up): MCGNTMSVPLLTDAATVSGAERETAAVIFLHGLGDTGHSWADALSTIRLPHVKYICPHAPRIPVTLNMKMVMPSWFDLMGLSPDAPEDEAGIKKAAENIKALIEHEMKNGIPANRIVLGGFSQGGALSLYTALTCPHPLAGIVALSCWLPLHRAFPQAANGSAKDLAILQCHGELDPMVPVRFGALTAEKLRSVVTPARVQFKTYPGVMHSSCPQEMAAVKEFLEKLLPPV
LYPLA1 inh = LYPLA1 inhibitors, primary screen, counter-screen for PME1 inhibitor project, biochemical, fluorescence polarization, FP-Rh probe ABPP | Acyl-protein thioesterase 1 (Homo sapiens), O75608 | recombinant LYPLA1 | inhibition, % at 5.9 µM | hit rate 0.16% among 320,000 | AID 2174, 2009;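 active = inhibition above the mean of all tested compounds plus 3 SD, set per campaign, cut at about 14% in these data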;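 note: inhibitors block serine hydrolase probe labeling of LYPLA1 so polarization falls; 0% = enzyme with DMSO and 100% = wells lacking LYPLA1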
Target sequence (O75608 whole entry, looked up): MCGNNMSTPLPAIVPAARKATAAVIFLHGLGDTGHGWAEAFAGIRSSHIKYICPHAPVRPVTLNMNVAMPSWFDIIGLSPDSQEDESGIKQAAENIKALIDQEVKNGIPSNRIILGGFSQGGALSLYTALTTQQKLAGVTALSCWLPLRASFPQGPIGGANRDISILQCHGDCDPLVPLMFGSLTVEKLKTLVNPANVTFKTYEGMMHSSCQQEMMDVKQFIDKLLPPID
* = called active by the depositor; nt = not tested or not shown.

SMILES	Fam108B counter	PME-1 primary	RBBP9 inhibitor	PAD4 inh	LYPLA2 inh	LYPLA1 inh
O=c1[nH]c(N/N=C\c2ccc3c(c2)OCO3)nc2ccccc12	4	29*	-12	-2	7	6
O=C(c1ccco1)N1CCN(c2ncnc3c2nnn3Cc2ccccc2Cl)CC1	7	8	1	7	17	8
CN1CCN(C2=C(Cl)C(=O)N(C3CCCCC3)C2=O)CC1	1	9	-11	-2	9	8
CN(C)NC(=S)NC(=O)C12CC3CC(CC(C3)C1)C2	0	-1	5	1	4	-4
CCN1CC=C2C(C#N)=C(N)C(C#N)(C#N)C(c3cc(Cl)ccc3Cl)C2C1 (configuration not stated)	4	7	3	22*	4	6
O=C(Cn1ccc(NC(=O)OCc2ccccc2)nc1=O)NCc1ccc2[nH]ccc2c1	nt	-4	nt	-3	4	-2
COc1cccc(CN2CCN(Cc3cccn3-c3cccnc3)CC2CCO)c1 (configuration not stated)	5	6	-5	0	-2	1
O=C1C(Cl)=C(NC(=O)c2ccccc2)C(=O)C(Cl)=C1NC(=O)c1ccccc1	6	4	nt	51*	-1	-1
CCCCC1=CC2=CC(=O)C(C)(OC(=O)c3cnc4ccccc4n3)C(=O)C2=CO1 (configuration not stated)	19*	31*	nt	31*	25	23*
O=C(c1cccs1)N1CCC(c2nc3c(nnn3Cc3ccccc3Cl)c(=O)[nH]2)CC1	-1	28*	nt	-3	0	0
CC(=O)Oc1ccc(C(c2ccc(OC(C)=O)cc2)c2ccccn2)cc1	1	1	25*	-2	0	-1
CC1CCN(C(=O)CSc2nnc3ccccn23)CC1	nt	nt	nt	-8	nt	nt
CN(C)c1ccc(NC(=O)Nc2cccc(Cl)c2)cc1	5	32*	5	-4	3	-4
COc1cc(/C=N/NC(=O)/C(=C\c2ccc3c(c2)OCO3)NC(=O)c2ccccc2)ccc1O	6	11	-9	1	2	0
C[C@H]1c2cccc(O)c2C(O)=C2C(=O)C3(O)C(O)=C(C(N)=O)C(=O)[C@@H](N(C)C)[C@@H]3[C@@H](O)[C@@H]21 (some centres not stated)	3	-8	nt	-3	-3	-2
O=[N+]([O-])c1ccc(N2CCN(C(=S)NCc3ccc(Cl)cc3)CC2)cc1	-7	-18	-13	-9	28*	-3
CC1(C)CC(=O)C2=C(C1)N1C(=C(C#N)C2c2ccc(Cl)cc2)N=C(N)c2ccccc21 (configuration not stated)	1	31*	-1	2	-2	-3
CCC1=NNc2cccc3c(OC)ccc1c23	14	23	3	37*	10	7
COc1cc([N+](=O)[O-])ccc1NC(=O)CSc1nncn1-c1cccnc1	-2	2	nt	-1	-3	-3
O=C(NCCc1ccccc1)c1ccc2nc(-c3ccco3)c(-c3ccco3)nc2c1	11	30*	-4	-19	12	-7
CN1CCN(C2=C(Cl)C(=O)C(c3cnc(N4CCCCC4)s3)=C(Cl)C2=O)CC1	6	12	3	23*	8	0
CC1(C)CC(=O)C(N=Nc2cc(C(F)(F)F)ccc2Cl)=C(O)C1	-3	-3	2	1	3	0
Cc1ccc(NC2=C(Cl)C(=O)OC2OC(=O)c2ccccc2)c(C)c1 (configuration not stated)	-2	-2	-4	1	8	-4
COc1ccc(/C(C)=C2/SC(=S)N(CCC(=O)O)C2=O)cc1	-1	27*	-13	-13	1	-2

Screening results from PubChem.
